Activity calls are given as the source filed them. The rule behind the calls is not given here.
Tests used:
[1] = biological target: T1, Bile acid receptor (Homo sapiens, UniProt Q96RI1); test: Antagonist activity at human FXR expressed in monkey CV1 cells after 24 hrs by ecdysone receptor response element-driven luciferase reporter assay; assay type: functional, cell-based, CV-1
T1 sequence (Q96RI1 whole entry): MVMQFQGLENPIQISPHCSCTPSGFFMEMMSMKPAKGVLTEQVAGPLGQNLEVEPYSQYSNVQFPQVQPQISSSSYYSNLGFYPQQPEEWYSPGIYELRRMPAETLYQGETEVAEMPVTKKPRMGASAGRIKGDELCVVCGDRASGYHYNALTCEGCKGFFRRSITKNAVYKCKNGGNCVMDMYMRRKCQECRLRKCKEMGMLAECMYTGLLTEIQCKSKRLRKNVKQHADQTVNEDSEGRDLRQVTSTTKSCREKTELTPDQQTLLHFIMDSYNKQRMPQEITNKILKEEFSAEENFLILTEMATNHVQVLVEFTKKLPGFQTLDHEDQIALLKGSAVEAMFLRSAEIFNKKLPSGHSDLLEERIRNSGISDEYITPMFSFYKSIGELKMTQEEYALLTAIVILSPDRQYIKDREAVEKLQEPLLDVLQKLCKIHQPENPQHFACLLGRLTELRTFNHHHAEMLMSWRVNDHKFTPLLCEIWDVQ
In short: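 Full-length human FXR, EcRE-driven luciferase reporter and β-galactosidase plasmid cotransfected into CV-1 cells, seeded 24 h beforehand in DMEM with 10% lipid-depleted FBS at 37 °C, 5% CO2. After a further 24 h, cells were exposed to compound or DMSO vehicle with 50 µM CDCA. Harvest was at 24 h, with luciferase normalized to β-galactosidase. Triplicate wells, three repeats.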

[2] = Cytotoxicity against monkey CV1 cells after 24 hrs by MTT assay; assay type: cell-based; details: Chlorocebus aethiops, CV-1, 24 h
In short: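 CV-1 monkey kidney cells plated in DMEM with 10% FBS at 37 °C, 5% CO2, grown 24 h, then exposed to compounds at a range of concentrations for 24 h. MTT at 1 mg/mL added for 1 h at 37 °C. Formazan dissolved in DMSO and absorbance read at 450 nm. Each experiment repeated more than three times.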

[3] = biological target: T2, Bile acid receptor (Homo sapiens) (UniProt Q96RI1); test: Inhibition of CDCA-mediated interaction between FXR ligand binding domain and SRC1 at 25 uM by SPR spectroscopy
T2 sequence (whole entry): T1 sequence (Q96RI1 whole entry)
In short: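 Human FXR LBD (4 µM) preincubated 1 h with compound plus 50 µM CDCA, then injected for 120 s over an immobilized SRC-1 coactivator peptide surface, followed by a 120 s buffer wash. Biacore SPR, 25 °C.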

## CC1(C)CCC[C@]2(C)[C@H]3C[C@@H](O)[C@]4(C)[C@H]5COC(=O)C5=CC[C@H]4[C@]3(C)CC[C@@H]12
[1]
  IC50: 31.6 µM
[2]
  IC50: 41.4 µM
[3]
  Activity: Active

## C[C@]1(CO)CCC[C@]2(C)[C@H]3C[C@@H](O)[C@]4(C)[C@H]5COC(=O)C5=CC[C@H]4[C@]3(C)CC[C@@H]12
[1]
  IC50: > 100 µM
[2]
  IC50: > 100 µM

## C[C@@]1(CO)CCC[C@]2(C)[C@H]3C[C@@H](O)[C@]4(C)[C@H]5COC(=O)C5=CC[C@H]4[C@]3(C)CC[C@@H]12
[1]
  IC50: 2.4 µM
[2]
  IC50: 49.4 µM

## CC1(C)CCC[C@]2(C)[C@H]3C[C@@H](O)[C@]4(C)[C@@H]5C(=CC[C@H]4[C@]3(C)CC[C@@H]12)C(=O)O[C@H]5O
[1]
  IC50: 75 µM
[2]
  IC50: 77.2 µM
[3]
  Activity: Active

## CO[C@@H]1OC(=O)C2=CC[C@H]3[C@]4(C)CC[C@H]5C(C)(C)CCC[C@]5(C)[C@H]4C[C@@H](O)[C@]3(C)[C@H]21
[1]
  IC50: 24 µM
[2]
  IC50: 48 µM
[3]
  Activity: Active

## CC(=O)O[C@@H]1C[C@@H]2[C@@]3(C)CCCC(C)(C)[C@@H]3CC[C@@]2(C)[C@@H]2CC=C3C(=O)O[C@@H](O)[C@@H]3[C@@]12C
[1]
  IC50: 60.4 µM
[2]
  IC50: 75.1 µM
[3]
  Activity: Active
